According to ChEMBL document CHEMBL1275565, “Minimal effects of ritonavir and efavirenz on the pharmacokinetics of raltegravir” (Antimicrob Agents Chemother, 2008):

Tests used:
Format in all cases: ADME, organism-based
[1] = AUC (0 to infinity) in HIV-negative human at 400 mg, po administered as single dose followed by 4 days wash out period followed by […] coadministered with compound at 400 mg, po on day 14; parameters: dose 400 mg, time infinity, route oral; settings: plasma
[2] = Trough plasma concentration at 12 hrs in HIV-negative human at 400 mg, po administered as single dose followed by 4 days wash out period followed by ritonavir dosing at 100 mg, po bid […] coadministered with compound at 400 mg, po on day 14; settings: read-out: Cmin
Procedure, shortened: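 In healthy young males, ritonavir 100 mg twice daily for 14 days, with a single 400 mg oral raltegravir (double-blind vs placebo) given with the morning dose on day 14. All doses followed a moderate-fat meal. Cmax and Tmax by inspection at nominal times; C12h from the 12 h sample; AUC0–∞ by trapezoidal sum plus extrapolation.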

[3] = Terminal half life in HIV-negative human at 400 mg, po administered as single dose; settings: in vivo, read-out: beta t1/2 (converted)
Procedure, shortened: (§1)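 Healthy male volunteers; plasma raltegravir measured by validated reverse-phase HPLC-MS/MS (LLOQ 2 ng/ml, linear 2 to 1,000 ng/ml) and converted to nM. Each subject's profile was fit to a biexponential model (weighting 1/(predicted concentration)², Gauss-Newton minimization), with α-phase onset set by inspection. Phase t1/2 = ln(2)/α or β. Median differences were estimated by Hodges-Lehman with 90% CI.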

[4] = AUC (0 to infinity) in HIV-negative human at 400 mg, po administered as single dose; parameters: dose 400 mg, time infinity, route oral; settings: plasma
Procedure, shortened: (§2)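 Period 1 of two crossover studies in healthy male volunteers: single 400 mg oral raltegravir alone. Plasma sampled 0–72 h postdose and assayed by validated reverse-phase HPLC-MS/MS (LLOQ 2 ng/ml, linear to 1,000 ng/ml), converted to nM (MW 444.4). Cmax by inspection; C12h from the nominal 12 h sample; AUC0–∞ by linear/log trapezoidal plus extrapolation from the last concentration/β.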

[5] = Cmax in HIV-negative human at 400 mg, po administered as single dose followed by 4 days wash out period followed by efavirenz dosing at 600 mg, po bid for 14 days coadministered with compound at 400 mg, po on day 12; parameters: dose 400 mg, route oral; settings: in vivo, in the assay text read “po qd for 14 days” for “po bid for 14 days”
Procedure, shortened: (§3)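 Efavirenz 600 mg orally once daily at bedtime for 14 days, with a single 400 mg oral raltegravir (double-blind vs placebo) alongside on day 12. Healthy males, all doses taken fasted. Plasma sampled at 0–72 h postdose as in the ritonavir study, but at 36 h instead of 32 h, and quantified by HPLC-MS/MS. Cmax by inspection; C12h at nominal 12 h; AUC0–∞ by linear/log trapezoidal plus extrapolation.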

[6] = AUC (0 to infinity) in HIV-negative human at 400 mg, po administered as single dose followed by 4 days wash out period followed by efavirenz dosing at 600 mg, po bid for 14 days coadministered with compound at 400 mg, po on day 12; parameters: dose 400 mg, route oral, time infinity; settings: plasma, in the assay text read “po qd for 14 days” for “po bid for 14 days”; procedure, shortened: as §3
[7] = Trough plasma concentration at 12 hrs in HIV-negative human at 400 mg, po administered as single dose; settings: read-out: Cmin; procedure, shortened: as §2
[8] = Primary phase half life in HIV-negative human at 400 mg, po administered as single dose followed by 4 days wash out period followed by efavirenz dosing at 600 mg, po bid for 14 days coadministered with compound at 400 mg, po on day 12; settings: in vivo, in the assay text read “po qd for 14 days” for “po bid for 14 days”, read-out: alphat1/2 (converted); procedure, shortened: as §1
[9] = Terminal half life in HIV-negative human at 400 mg, po administered as single dose followed by 4 days wash out period followed by efavirenz dosing at 600 mg, po bid for 14 days coadministered with compound at 400 mg, po on day 12; settings: in vivo, in the assay text read “po qd for 14 days” for “po bid for 14 days”, read-out: beta t1/2 (converted); procedure, shortened: as §1
[10] = Primary phase half life in HIV-negative human at 400 mg, po administered as single dose; settings: in vivo, read-out: alphat1/2 (converted); procedure, shortened: as §1
[11] = Primary phase half life in HIV-negative human at 400 mg, po administered as single dose followed by 4 days wash out period followed by ritonavir dosing at 100 mg, po bid for 16 days coadministered with compound at 400 mg, po on day 14; settings: in vivo, read-out: alphat1/2 (converted); procedure, shortened: as §1
[12] = Trough plasma concentration at 12 hrs in HIV-negative human at 400 mg, po administered as single dose followed by 4 days wash out period followed by efavirenz dosing at 600 mg, po bid for 14 days coadministered with compound at 400 mg, po on day 12; settings: in the assay text read “po qd for 14 days” for “po bid for 14 days”, read-out: Cmin; procedure, shortened: as §3
[13] = Cmax in HIV-negative human at 400 mg, po administered as single dose; parameters: dose 400 mg, route oral; settings: in vivo; procedure, shortened: as §2
[14] = Tmax in HIV-negative human at 400 mg, po administered as single dose followed by 4 days wash out period followed by […] coadministered with compound at 400 mg, po on day 14; settings: in vivo
[15] = Terminal half life in HIV-negative human at 400 mg, po administered as single dose followed by 4 days wash out period followed by ritonavir dosing at 100 mg, po bid for 16 days coadministered with compound at 400 mg, po on day 14; settings: in vivo, read-out: beta t1/2 (converted); procedure, shortened: as §1
[16] = Cmax in HIV-negative human at 400 mg, po administered as single dose followed by 4 days wash out period followed by […] coadministered with compound at 400 mg, po on day 14; parameters: dose 400 mg, route oral; settings: in vivo

## Cc1nnc(C(=O)NC(C)(C)c2nc(C(=O)NCc3ccc(F)cc3)c(O)c(=O)n2C)o1 [RALTEGRAVIR]
[1]
  AUC(0-inf): 19.3 µM·h
[2]
  concentration at 12 h: 0.0765 µM
[3]
  half-life: 10.8 h
[4]
  AUC(0-inf): 22.9 µM·h
[5]
  Cmax: 6.45 µM
[6]
  AUC(0-inf): 18.1 µM·h
[7]
  concentration at 12 h: 0.0771 µM
[8]
  half-life: 0.95 h
[9]
  half-life: 9.1 h
[10]
  half-life: 0.98 h
[11]
  half-life: 0.97 h
[12]
  concentration at 12 h: 0.0625 µM
[13]
  Cmax: 9.57 µM
[14]
  Tmax: 2 h
[15]
  half-life: 10 h
[16]
  Cmax: 7.23 µM
